The values below come from ChEMBL document CHEMBL1143111, “Synthesis and antimicrobial activity of novel C-linked imidazole glycoconjugates” (Bioorg Med Chem Lett, 2008).

Test [1] has as its system Bacillus subtilis. The experiment in a line: Antibacterial activity against Bacillus subtilis by broth dilution method. The test is classed as functional. Put shortly: (§1)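 Compounds and reference drugs were dissolved as stocks in 50% DMSO–water, then serially diluted twofold with culture medium, with bacterial inoculum added […], and the MIC was determined. Only compounds that gave a growth-inhibition zone in a prior agar cup diffusion screen went on to this broth dilution test.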
(Dilution methods test growth across graded concentrations, often in twofold steps.)

Test [2] concerns Staphylococcus aureus. The experiment in a line: Antibacterial activity against Staphylococcus aureus by broth dilution method. The format is functional. Put shortly: as §1
In test [3] the test system is Staphylococcus epidermidis. Kind of test: Antibacterial activity against Staphylococcus epidermidis by broth dilution method. The test is classed as functional. An outline of the steps: as §1
Test [4] concerns Escherichia coli. Kind of test: Antibacterial activity against Escherichia coli by broth dilution method. The format is functional. An outline of the steps: as §1
Test [5] deals with Pseudomonas aeruginosa. Kind of test: Antibacterial activity against Pseudomonas aeruginosa by broth dilution method. The test is classed as functional. An outline of the steps: as §1
In test [6] the test system is Klebsiella pneumoniae. The experiment in a line: Antibacterial activity against Klebsiella pneumoniae by broth dilution method. The format is functional. Put shortly:
as §1

The subject of test [7] is Saccharomyces cerevisiae. Kind of test: Antifungal activity against Saccharomyces cerevisiae by agar cup diffusion method. The test is classed as functional, organism-based.
Test [8] has as its system Aspergillus niger. Kind of test: Antifungal activity against Aspergillus niger by agar cup diffusion method. The format is functional, organism-based.
Test [9] concerns Rhizopus arrhizus. The experiment in a line: Antifungal activity against Rhizopus oryzae by agar cup diffusion method. The test is classed as functional, organism-based.
Test [10] has as its system Candida albicans. Kind of test: Antifungal activity against Candida albicans by agar cup diffusion method. The format is functional, organism-based.
A short description of test [11]: Inhibition of bovine N-acetyl-beta-D-glucosaminidase. More on the design: species or system Bos taurus.

SMILES strings stand for the structures. In brackets after ≈: the same amount, converted by molar mass. Activity calls are given as the source filed them.

As a reminder, the MIC is the smallest concentration in the dilution series that meets the test's criterion for growth inhibition. In the case of `OC[C@@H](O)[C@@H](O)[C@@H](O)[C@H](O)c1nc(-c2ccccc2)c(-c2ccccc2)n1Cc1ccccc1`, the MIC in test [1], in [2], in test [3], in [4], in [5] and in test [6] was 75 µg/mL (≈ 163 µM) in each case. Moreover, the result in test [7], in test [8], in test [9] and in test [10] was inactive.

For the compound `Cc1ccc(-n2c([C@H]3O[C@@H]4OC(C)(C)O[C@@H]4[C@H]4OC(C)(C)O[C@H]43)nc(-c3ccccc3)c2-c2ccccc2)cc1`, the MIC is 37.5 µg/mL (≈ 69.6 µM) in [1]; 37.5 µg/mL (≈ 69.6 µM) in [2]; 75 µg/mL (≈ 139 µM) in test [3]; 75 µg/mL (≈ 139 µM) in test [4]; 75 µg/mL (≈ 139 µM) in [5]; 75 µg/mL (≈ 139 µM) in [6]. The outcome in test [7], in test [8], in [9] and in test [10] was inactive.

In the case of `Cc1cccc(-n2c(C3OC(C)(C)O[C@H]3[C@@H](O)[C@H]3COC(C)(C)O3)nc(-c3ccccc3)c2-c2ccccc2)c1` (some centres not stated), the MIC in [1] amounted to 150 µg/mL (≈ 277 µM); in test [2], 150 µg/mL (≈ 277 µM); in test [3], 75 µg/mL (≈ 139 µM); in test [4] it was 75 µg/mL (≈ 139 µM); in test [5] it was 37.5 µg/mL (≈ 69.4 µM); in test [6], 150 µg/mL (≈ 277 µM). Also, the result in test [7], in test [8], in [9] and in [10] was inactive.

Turning to `Cc1ccc(-n2c([C@H]3COC(C)(C)O3)nc(-c3ccccc3)c2-c2ccccc2)cc1`, the MIC in test [1] was determined as 150 µg/mL (≈ 365 µM); in [2] it was 150 µg/mL (≈ 365 µM); in test [3] it was 75 µg/mL (≈ 183 µM); in test [4] it was 75 µg/mL (≈ 183 µM); in [5] it was 150 µg/mL (≈ 365 µM); in [6], 75 µg/mL (≈ 183 µM). In addition, the result in test [7], in test [8], in [9] and in [10] was inactive.

On to `CC1(C)O[C@H]2O[C@H](c3nc(-c4ccccc4)c(-c4ccccc4)n3Cc3ccccc3)[C@H](O)[C@H]2O1`, for which the MIC amounted to 150 µg/mL (≈ 320 µM) in [1]; 150 µg/mL (≈ 320 µM) in test [2]; 150 µg/mL (≈ 320 µM) in test [3]; 150 µg/mL (≈ 320 µM) in test [4]; 37.5 µg/mL (≈ 80 µM) in test [5]; 75 µg/mL (≈ 160 µM) in [6]. Further, the result in [7], in [8], in test [9] and in [10] was inactive.

One may read the Ki as the equilibrium dissociation constant of an inhibitor or competing ligand from its target. High values mean a looser hold on the target, low ones a stronger hold on the target. On to `CC(=O)N[C@H]1c2nc(CC(=O)O)cn2[C@H](CO)[C@H](O)[C@@H]1O` [NAGSTATIN], for which affinity in test [11] was put at a Ki of 4 nM.

Consider `CC1(C)OC[C@H](c2nc(-c3ccccc3)c(-c3ccccc3)n2-c2ccc(F)cc2)O1`, for which the minimal inhibitory concentration (MIC) in test [1] came to 75 µg/mL (≈ 181 µM); in test [2], 75 µg/mL (≈ 181 µM); in test [3], 75 µg/mL (≈ 181 µM); in [4], 37.5 µg/mL (≈ 90.5 µM); in [5] it was 37.5 µg/mL (≈ 90.5 µM); in [6], 75 µg/mL (≈ 181 µM). Further, the result in test [7], in test [8], in test [9] and in [10] was inactive.

Consider `CC1(C)OC(c2nc(-c3ccccc3)c(-c3ccccc3)n2-c2ccc(F)cc2)[C@H]([C@@H](O)[C@H]2COC(C)(C)O2)O1` (some centres not stated), for which the MIC in [1] amounted to 150 µg/mL (≈ 275 µM); in test [2] it was 150 µg/mL (≈ 275 µM); in test [3], 150 µg/mL (≈ 275 µM); in [4], 75 µg/mL (≈ 138 µM); in test [5], 75 µg/mL (≈ 138 µM); in test [6], 75 µg/mL (≈ 138 µM). For the same compound, the outcome in test [7], in test [8], in [9] and in test [10] was inactive.

For `CN[C@@H]1[C@H](O[C@H]2[C@H](O[C@H]3[C@H](O)[C@@H](O)[C@H](N=C(N)N)[C@@H](O)[C@@H]3N=C(N)N)O[C@@H](C)[C@]2(O)C=O)O[C@@H](CO)[C@H](O)[C@H]1O` (stereo in doubt) [STREPTOMYCIN], the MIC worked out at 6.25 µg/mL (≈ 10.7 µM) in test [1]; 1.56 µg/mL (≈ 2.69 µM) in test [2]; 1.56 µg/mL (≈ 2.69 µM) in test [3]; 2.35 µg/mL (≈ 4.04 µM) in test [4]; 3.12 µg/mL (≈ 5.37 µM) in test [5]; 3.12 µg/mL (≈ 5.37 µM) in test [6].

Regarding `Cc1ccc(-n2c(C3OC(C)(C)O[C@H]3[C@@H](O)[C@H]3COC(C)(C)O3)nc(-c3ccccc3)c2-c2ccccc2)cc1` (some centres not stated), the MIC in [1] turned out to be 75 µg/mL (≈ 139 µM); in test [2], 75 µg/mL (≈ 139 µM); in test [3] it was 150 µg/mL (≈ 277 µM); in test [4], 75 µg/mL (≈ 139 µM); in test [5], 75 µg/mL (≈ 139 µM); in test [6], 75 µg/mL (≈ 139 µM). The result in test [7], in [8], in test [9] and in test [10] was inactive.

For `CC1(C)OC(c2nc(-c3ccccc3)c(-c3ccccc3)n2Cc2ccccc2)[C@H]([C@@H](O)[C@H]2COC(C)(C)O2)O1` (some centres not stated), the MIC is 75 µg/mL (≈ 139 µM) in test [1]; 75 µg/mL (≈ 139 µM) in [2]; 150 µg/mL (≈ 277 µM) in test [3]; 75 µg/mL (≈ 139 µM) in test [4]; 37.5 µg/mL (≈ 69.4 µM) in test [5]; 75 µg/mL (≈ 139 µM) in test [6]. Besides, the result in test [7], in test [8], in test [9] and in test [10] was inactive.
